Assay results taken from ChEMBL document CHEMBL2046370, “Beta-carboline alkaloids derived from the ascidian Synoicum sp” (Bioorg Med Chem, 2012).
In brackets after ≈: the same amount, converted by molar mass.

Assays:
[1] = system: Staphylococcus aureus; experiment: Antibacterial activity against Staphylococcus aureus ATCC 6538p after 24 hrs; type: functional
[2] = system: Bacillus subtilis; experiment: Antibacterial activity against Bacillus subtilis ATCC 6633 after 24 hrs; type: functional; conditions: ATCC 6633, 24 h
[3] = system: Micrococcus luteus; experiment: Antibacterial activity against Micrococcus luteus IFC 12708 after 24 hrs; type: functional; conditions: IFC 12708, 24 h
[4] = system: Salmonella typhimurium; experiment: Antibacterial activity against Salmonella typhimurium ATCC 14028 after 24 hrs; type: functional, Salmonella enterica subsp. enterica serovar Typhimurium; conditions: Salmonella enterica, ATCC 14028, 24 h
[5] = system: Proteus vulgaris; experiment: Antibacterial activity against Proteus vulgaris ATCC 3851 after 24 hrs; type: functional; conditions: ATCC 3851, 24 h
[6] = system: Escherichia coli; experiment: Antibacterial activity against Escherichia coli ATCC 35270 after 24 hrs; type: functional; conditions: ATCC 35270, 24 h
[7] = system: Aspergillus fumigatus; experiment: Antifungal activity against Aspergillus fumigatus HIC 6094 after 48 to 72 hrs; type: functional
[8] = system: Trichophyton rubrum; experiment: Antifungal activity against Trichophyton rubrum IFO 9185 after 48 to 72 hrs; type: functional
[9] = system: Trichophyton mentagrophytes; experiment: Antifungal activity against Trichophyton mentagrophytes IFO 40996 after 48 to 72 hrs; type: functional
[10] = system: Candida albicans; experiment: Antifungal activity against Candida albicans ATCC 10231 after 48 to 72 hrs; type: functional
[11] = system: A549; experiment: Cytotoxicity against human A549 cells by MTT assay; type: functional; conditions: read-out: LC50 (the source's name)
[12] = biological target: T1, Sortase A (Staphylococcus aureus, UniProt Q9S446); experiment: Inhibition of Staphylococcus aureus ATCC 6538p recombinant SrtA; set-up: species or system ATCC 6538p r
T1 sequence (Q9S446 whole entry): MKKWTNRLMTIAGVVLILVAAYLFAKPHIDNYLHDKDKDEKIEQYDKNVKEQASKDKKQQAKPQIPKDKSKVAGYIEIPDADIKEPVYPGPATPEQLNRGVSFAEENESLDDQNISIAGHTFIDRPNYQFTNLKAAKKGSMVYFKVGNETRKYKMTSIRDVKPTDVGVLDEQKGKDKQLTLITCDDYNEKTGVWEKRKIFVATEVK

[13] = Inhibition of porcine cerebral cortex Na+/K+ ATPase assessed as formation of fluorescent 3-O-methylfluorescein from 3-O-methylfluorescein phosphate by fluorometry; type: tissue-based, Sus scrofa
[14] = biological target: Isocitrate lyase (Candida albicans, UniProt Q9P8Q7); experiment: Inhibition of Candida albicans recombinant ICL assessed as formation of glyoxylate phenylhydrazone by spectrophotometry
Sequence of Isocitrate lyase (Q9P8Q7 whole entry): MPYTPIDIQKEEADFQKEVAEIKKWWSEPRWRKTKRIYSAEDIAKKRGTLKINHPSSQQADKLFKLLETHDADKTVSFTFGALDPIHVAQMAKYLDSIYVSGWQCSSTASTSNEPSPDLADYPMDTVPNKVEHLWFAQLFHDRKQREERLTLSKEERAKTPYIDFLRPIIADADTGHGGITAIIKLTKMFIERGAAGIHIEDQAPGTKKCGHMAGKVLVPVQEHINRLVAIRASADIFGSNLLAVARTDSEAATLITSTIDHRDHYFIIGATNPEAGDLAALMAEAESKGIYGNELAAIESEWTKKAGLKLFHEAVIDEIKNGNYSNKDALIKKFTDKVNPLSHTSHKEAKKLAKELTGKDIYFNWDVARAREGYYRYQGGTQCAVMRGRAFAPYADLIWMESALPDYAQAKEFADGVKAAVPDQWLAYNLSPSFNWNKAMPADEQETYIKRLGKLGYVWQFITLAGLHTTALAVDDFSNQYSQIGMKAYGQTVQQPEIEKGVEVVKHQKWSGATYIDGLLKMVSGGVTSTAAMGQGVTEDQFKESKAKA
Summary of the method: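 Recombinant enzyme assayed spectrophotometrically with isocitrate and phenylhydrazine present. Absorbance at 324 nm was monitored for glyoxylate phenylhydrazone formation, and IC50 was determined.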

Q: With `O=C(c1cc(Br)c(O)c(Br)c1)c1nccc2c1[nH]c1ccc(Br)cc12` [EUDISTOMIN Y6] as the compound, how does the MIC [1] read?
A: 1.56 mg/L (≈ 2.97 µM)

Q: And the MIC [2]?
A: 1.56 mg/L (≈ 2.97 µM)

Q: What about the MIC [3] of the same compound?
A: 1.56 mg/L (≈ 2.97 µM)

Q: And the MIC [4]?
A: 0.39 mg/L (≈ 0.743 µM)

Q: And the MIC [5]?
A: 0.78 mg/L (≈ 1.49 µM)

Q: What about the MIC [6] of the same compound?
A: 50 mg/L (≈ 95.2 µM)

Q: What about the MIC [7] of the same compound?
A: > 100 mg/L

Q: What about the MIC [8] of the same compound?
A: > 100 mg/L

Q: And the MIC [9]?
A: > 100 mg/L

Q: And the MIC [10]?
A: > 100 mg/L

Q: What about the CC50 [11] of the same compound?
A: 60 µM

Q: And the IC50 [12]?
A: > 190 µM

Q: What about the IC50 [13] of the same compound?
A: 10.1 µM

Q: With `O=C(c1cc(Br)c(O)c(Br)c1)c1nccc2c1[nH]c1cc(Br)ccc12` [EUDISTOMIN Y7] as the compound, how does the MIC [1] read?
A: 3.12 mg/L (≈ 5.95 µM)

Q: What about the MIC [2] of the same compound?
A: 0.78 mg/L (≈ 1.49 µM)

Q: And the MIC [3]?
A: 1.56 mg/L (≈ 2.97 µM)

Q: And the MIC [4]?
A: 0.78 mg/L (≈ 1.49 µM)

Q: What about the MIC [5] of the same compound?
A: 0.78 mg/L (≈ 1.49 µM)

Q: What about the MIC [6] of the same compound?
A: 50 mg/L (≈ 95.2 µM)

Q: And the MIC [7]?
A: > 100 mg/L

Q: What about the MIC [8] of the same compound?
A: > 100 mg/L

Q: What about the MIC [9] of the same compound?
A: > 100 mg/L

Q: And the MIC [10]?
A: > 100 mg/L

Q: What about the CC50 [11] of the same compound?
A: 59 µM

Q: What about the IC50 [12] of the same compound?
A: > 190 µM

Q: What about the IC50 [13] of the same compound?
A: 11.3 µM

Q: With `Oc1ccc(C(O)c2nccc3c2[nH]c2ccccc23)cc1` (stereo unspecified) [EUDISTOMIN Y8] as the compound, how does the MIC [1] read?
A: 100 mg/L (≈ 344 µM)

Q: What about the MIC [2] of the same compound?
A: 100 mg/L (≈ 344 µM)

Q: What about the MIC [3] of the same compound?
A: 100 mg/L (≈ 344 µM)

Q: And the MIC [4]?
A: > 100 mg/L

Q: And the MIC [5]?
A: > 100 mg/L

Q: What about the MIC [6] of the same compound?
A: > 100 mg/L

Q: And the MIC [7]?
A: > 100 mg/L

Q: And the MIC [8]?
A: > 100 mg/L

Q: What about the MIC [9] of the same compound?
A: > 100 mg/L

Q: What about the MIC [10] of the same compound?
A: > 100 mg/L

Q: And the CC50 [11]?
A: > 344 µM

Q: And the IC50 [12]?
A: > 344 µM

Q: And the IC50 [14]?
A: 68.9 µM

Q: What about the IC50 [13] of the same compound?
A: > 344 µM

Q: Which MIC [1] does the source give for `Oc1ccc(C(O)c2nccc3c2[nH]c2ccc(Br)cc23)cc1Br` (stereo unspecified) [EUDISTOMIN Y9] here?
A: 6.25 mg/L (≈ 13.9 µM)

Q: And the MIC [2]?
A: > 100 mg/L

Q: And the MIC [3]?
A: > 100 mg/L

Q: And the MIC [4]?
A: > 100 mg/L

Q: And the MIC [5]?
A: > 100 mg/L

Q: And the MIC [6]?
A: > 100 mg/L

Q: And the MIC [7]?
A: > 100 mg/L

Q: And the MIC [8]?
A: > 100 mg/L

Q: What about the MIC [9] of the same compound?
A: > 100 mg/L

Q: And the MIC [10]?
A: > 100 mg/L

Q: And the CC50 [11]?
A: 17.9 µM

Q: What about the IC50 [12] of the same compound?
A: > 223 µM

Q: What about the IC50 [13] of the same compound?
A: 33.3 µM

Q: With `Oc1c(Br)cc(C(O)c2nccc3c2[nH]c2ccccc23)cc1Br` (stereo unspecified) [EUDISTOMIN Y10] as the compound, how does the MIC [1] read?
A: 25 mg/L (≈ 55.8 µM)

Q: And the MIC [2]?
A: 25 mg/L (≈ 55.8 µM)

Q: What about the MIC [3] of the same compound?
A: 12.5 mg/L (≈ 27.9 µM)

Q: And the MIC [4]?
A: 12.5 mg/L (≈ 27.9 µM)

Q: And the MIC [5]?
A: 12.5 mg/L (≈ 27.9 µM)

Q: And the MIC [6]?
A: > 100 mg/L

Q: And the MIC [7]?
A: > 100 mg/L

Q: And the MIC [8]?
A: > 100 mg/L

Q: And the MIC [9]?
A: > 100 mg/L

Q: What about the MIC [10] of the same compound?
A: > 100 mg/L

Q: What about the CC50 [11] of the same compound?
A: > 223 µM

Q: And the IC50 [12]?
A: > 223 µM

Q: What about the IC50 [13] of the same compound?
A: 122 µM

Q: Which results are given for `Oc1c(Br)cc(C(O)c2nccc3c2[nH]c2ccc(Br)cc23)cc1Br` (stereo unspecified) [EUDISTOMIN Y11]?
A: MIC [1]: 6.25 mg/L (≈ 11.9 µM); MIC [2]: 3.12 mg/L (≈ 5.93 µM); MIC [3]: 3.12 mg/L (≈ 5.93 µM); MIC [4]: 3.12 mg/L (≈ 5.93 µM); MIC [5]: 3.12 mg/L (≈ 5.93 µM); MIC [6]: 100 mg/L (≈ 190 µM); MIC [7]: > 100 mg/L; MIC [8]: > 100 mg/L; MIC [9]: > 100 mg/L; MIC [10]: > 100 mg/L; CC50 [11]: > 190 µM; IC50 [12]: > 190 µM; IC50 [13]: 32.8 µM

Q: Which results are given for `Cc1ccc(S(=O)(=O)Oc2ccc(C(O)c3nccc4c3[nH]c3ccc(Br)cc34)cc2Br)cc1` (stereo unspecified) [EUDISTOMIN Y12]?
A: MIC [1]: > 100 mg/L; MIC [2]: > 100 mg/L; MIC [3]: > 100 mg/L; MIC [4]: > 100 mg/L; MIC [5]: > 100 mg/L; MIC [6]: > 100 mg/L; MIC [7]: > 100 mg/L; MIC [8]: > 100 mg/L; MIC [9]: > 100 mg/L; MIC [10]: > 100 mg/L; CC50 [11]: 63.3 µM; IC50 [12]: > 166 µM; IC50 [14]: > 166 µM

Q: For `OC(c1ccccc1)c1nccc2c1[nH]c1ccc(Br)cc12` (stereo unspecified) [EUDISTOMIN Y13], which MIC [1] is on record?
A: > 100 mg/L

Q: What about the MIC [2] of the same compound?
A: 100 mg/L (≈ 283 µM)

Q: And the MIC [3]?
A: 100 mg/L (≈ 283 µM)

Q: And the MIC [4]?
A: > 100 mg/L

Q: And the MIC [5]?
A: > 100 mg/L

Q: And the MIC [6]?
A: > 100 mg/L

Q: And the MIC [7]?
A: > 100 mg/L

Q: And the MIC [8]?
A: > 100 mg/L

Q: And the MIC [9]?
A: > 100 mg/L

Q: And the MIC [10]?
A: > 100 mg/L

Q: What about the CC50 [11] of the same compound?
A: 49 µM

Q: And the IC50 [12]?
A: > 283 µM

Q: What about the IC50 [14] of the same compound?
A: > 283 µM

Q: Which IC50 [13] does the source give for `C[C@@H]1O[C@@H](O[C@H]2C[C@@H](O)[C@]3(CO)[C@H]4[C@H](O)C[C@]5(C)[C@@H](C6=CC(=O)OC6)CC[C@]5(O)[C@@H]4CC[C@]3(O)C2)[C@H](O)[C@H](O)[C@H]1O` [OUABAIN] here?
A: 6.3 µM
